Assay results from ChEMBL document CHEMBL2424614, “A novel p-terphenyl derivative inducing cell-cycle arrest and apoptosis in MDA-MB-435 cells through topoisomerase inhibition” (Eur J Med Chem, 2013).
Calls of active or inactive are those of the source. The rule behind the calls is not given here.

Assays:
[1] = test system: MDA-MB-435; assay: Induction of apoptosis in human MDA-MB-435 cells assessed as increase in cleaved-caspase 3 expression after 12 to 24 hrs by Western blotting analysis; type: functional, cell-based
Summary of the method: (§1)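 Treated MDA-MB-435 cells lysed in ice-cold Tris-HCl pH 7.4 buffer with Triton, phosphatase and protease inhibitors. Lysates clarified, boiled in SDS loading buffer, run on 8-12% SDS-PAGE and blotted. Membranes blocked in 5% skim milk, probed with primary antibodies, then peroxidase secondaries with ECL detection. β-actin as loading control.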

[2] = test system: MDA-MB-435; assay: Cell cycle arrest in human MDA-MB-435 cells assessed as accumulation at S phase at 1 uM after 24 hrs by propidium iodide staining-based flow cytometry (reference value: 57.11%); type: functional
[3] = target: DNA topoisomerase 2-alpha (Homo sapiens) (UniProt P11388); assay: Inhibition of recombinant human DNA topoisomerase 2-alpha assessed as supression of kDNA decatenation at 100 uM after 30 mins by agarose gel electrophoresis
Sequence of DNA topoisomerase 2-alpha (Homo sapiens) (P11388 whole entry): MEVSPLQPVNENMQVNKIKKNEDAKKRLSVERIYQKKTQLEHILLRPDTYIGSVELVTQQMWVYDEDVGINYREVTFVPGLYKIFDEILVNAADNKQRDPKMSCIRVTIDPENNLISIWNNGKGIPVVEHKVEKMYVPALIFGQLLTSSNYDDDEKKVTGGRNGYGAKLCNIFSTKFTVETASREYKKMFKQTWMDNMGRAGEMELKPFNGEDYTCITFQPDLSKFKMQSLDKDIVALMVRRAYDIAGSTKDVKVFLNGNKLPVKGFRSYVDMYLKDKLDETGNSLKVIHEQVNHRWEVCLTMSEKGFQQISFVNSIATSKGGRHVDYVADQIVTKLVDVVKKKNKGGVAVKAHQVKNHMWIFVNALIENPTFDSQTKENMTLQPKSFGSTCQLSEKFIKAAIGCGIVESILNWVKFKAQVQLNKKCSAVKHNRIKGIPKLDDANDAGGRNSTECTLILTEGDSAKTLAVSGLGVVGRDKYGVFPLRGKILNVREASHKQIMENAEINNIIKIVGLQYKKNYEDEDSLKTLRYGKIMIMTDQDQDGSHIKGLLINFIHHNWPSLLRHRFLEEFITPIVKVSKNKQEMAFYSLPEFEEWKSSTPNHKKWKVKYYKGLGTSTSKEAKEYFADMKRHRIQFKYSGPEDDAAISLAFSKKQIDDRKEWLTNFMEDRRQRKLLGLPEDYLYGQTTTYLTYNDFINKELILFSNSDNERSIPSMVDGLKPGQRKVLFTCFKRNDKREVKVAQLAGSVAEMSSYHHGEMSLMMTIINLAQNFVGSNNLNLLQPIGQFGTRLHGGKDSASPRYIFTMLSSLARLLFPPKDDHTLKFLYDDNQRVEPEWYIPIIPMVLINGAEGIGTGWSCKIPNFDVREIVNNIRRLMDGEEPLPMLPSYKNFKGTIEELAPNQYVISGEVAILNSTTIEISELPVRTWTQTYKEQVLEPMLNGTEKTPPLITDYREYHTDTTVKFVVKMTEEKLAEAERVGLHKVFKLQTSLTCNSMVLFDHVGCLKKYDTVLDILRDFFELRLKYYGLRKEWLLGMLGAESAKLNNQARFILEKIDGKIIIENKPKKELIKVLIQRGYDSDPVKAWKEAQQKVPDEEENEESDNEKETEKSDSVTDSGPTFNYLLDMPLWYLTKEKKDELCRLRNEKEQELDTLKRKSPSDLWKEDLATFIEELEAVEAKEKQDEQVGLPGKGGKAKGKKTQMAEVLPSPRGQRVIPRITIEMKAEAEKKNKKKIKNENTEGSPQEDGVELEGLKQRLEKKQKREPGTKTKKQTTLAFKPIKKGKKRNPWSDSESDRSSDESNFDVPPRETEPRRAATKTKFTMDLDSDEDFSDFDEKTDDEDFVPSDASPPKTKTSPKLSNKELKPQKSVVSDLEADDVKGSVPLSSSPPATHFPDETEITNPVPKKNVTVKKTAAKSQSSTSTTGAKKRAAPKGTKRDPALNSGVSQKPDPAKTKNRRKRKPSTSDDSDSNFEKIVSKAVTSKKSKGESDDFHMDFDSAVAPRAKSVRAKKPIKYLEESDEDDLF
Summary of the method: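 ATP-dependent decatenation assay: 0.20 µg kDNA with 2 units Topo IIα at 37 °C for 30 min, 20 µL. Buffer: 50 mM Tris pH 8.0, KCl, 10 mM MgCl₂, 0.5 mM ATP, 0.5 mM DTT, 30 µg/mL BSA. Stopped with 10% SDS. Agarose gel scored for kDNA versus released minicircles.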

[4] = test system: MDA-MB-435; assay: Induction of apoptosis in human MDA-MB-435 cells assessed as upregulation of Bax protein expression at 0.25 to 1 uM after 12 hrs by Western blotting analysis; type: functional, cell-based; summary of the method: as §1
[5] = test system: MDA-MB-435; assay: Cytotoxicity against human MDA-MB-435 cells assessed as growth inhibition after 72 hrs by MTT assay; type: functional, cell-based; conditions: MDA-MB-435, 72 h
Summary of the method: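 MTT assay: cells treated in triplicate with a range of concentrations for 72 h at 37 °C, 5% CO2. Medium replaced, MTT (5 mg/mL) added for 4 h, then SDS/isobutanol/HCl solubiliser overnight. Absorbance read at 590 nm. Inhibition calculated against control and blank wells; IC50 is concentration giving 50% growth inhibition; three independent experiments.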

[6] = test system: MDA-MB-435; assay: Induction of apoptosis in human MDA-MB-435 cells assessed as nuclear fragmentation at 0.25 to 1 uM by DAPI staining-based fluorscence microscopy; type: functional, cell-based
Summary of the method: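 Treated MDA-MB-435 cells washed in ice-cold PBS, fixed 20 min in 4% paraformaldehyde, stained 30 min at 37 °C with DAPI (50 µg/mL) containing 100 µg/mL RNase A. After PBS washes, examined by fluorescence microscopy (excitation 340 nm, emission 488 nm).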

SMILES: Oc1ccc(-c2ccc(-c3ccc(O)c(O)c3)cc2)cc1
- Activity [1]: Dose-dependent effect
- Activity [2]: 12.58%
- inhibition [3]: Active
- Activity [4]: Active
- IC50 [5]: < 1000 nM
- Activity [6]: Active
